Assay results taken from ChEMBL document CHEMBL5058577, “EUbOPEN Chemogenomics Library 2 (Multiplex)” (2022).

Test system: U2OS
Test: Multiplex assay against U2OS
Format: toxicity, cell-based
Details: human
Summary of the method: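 Tubulin, mitochondrial-mass and membrane-permeability phenotypes are per cents of healthy-nucleus cells. Cells were gated by CellPathfinder machine learning into Hoechst high-intensity objects or normal cells, normal cells into healthy, pyknosed or fragmented nuclei, and pyknosed cells into mitotic or apoptotic. Before that, live cells stained at seeding with Hoechst33342, BioTracker Green Microtubule Cytoskeleton Dye, MitoTracker Red and Annexin V Alexa Fluor 680 were imaged on a CQ1 microscope at 37°C and 5% CO2 after compound addition.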

[1] = 12 h, 1 µM, compound concentration 1 uM, replicate 1
[2] = 12 h, 1 µM, compound concentration 1 uM, replicate 2
[3] = 12 h, 10 µM, compound concentration 10 uM, replicate 1
[4] = 12 h, 10 µM, compound concentration 10 uM, replicate 2
[5] = 24 h, 1 µM, compound concentration 1 uM, replicate 1
[6] = 24 h, 1 µM, compound concentration 1 uM, replicate 2
[7] = 24 h, 10 µM, compound concentration 10 uM, replicate 1
[8] = 24 h, 10 µM, compound concentration 10 uM, replicate 2
[9] = 48 h, 1 µM, compound concentration 1 uM, replicate 1
[10] = 48 h, 1 µM, compound concentration 1 uM, replicate 2
[11] = 48 h, 10 µM, compound concentration 10 uM, replicate 1
[12] = 48 h, 10 µM, compound concentration 10 uM, replicate 2

CCOc1c2c(c(OCC)c3ncccc13)CN(c1ccc(CS(=O)(=O)NC(=O)Cc3ccccc3OC)cc1C)C2=O
Population Apoptotic (%) [1]: 64%
Population Fragmented Nuclei (%) [1]: 22%
Population Healthy Nuclei (%) [1]: 70%
Population Hoechst High Intensity Objects (%) [1]: 2%
Population Membrane Permeable-Phenotype (%) [1]: 7%
Population Mitochondria Different-Phenotype (%) [1]: 3%
Population Mitotic Cells (%) [1]: 35%
Population Normal (%) [1]: 97%
Population Pyknosed Nuclei (%) [1]: 7%
Population Tubulin-Different-Phenotype (%) [1]: 2%
Total Cell Count [1]: 189
Population Apoptotic (%) [2]: 100%
Population Fragmented Nuclei (%) [2]: 13%
Population Healthy Nuclei (%) [2]: 82%
Population Hoechst High Intensity Objects (%) [2]: 1%
Population Membrane Permeable-Phenotype (%) [2]: 9%
Population Mitotic Cells (%) [2]: 0%
Population Normal (%) [2]: 98%
Population Pyknosed Nuclei (%) [2]: 4%
Population Tubulin-Different-Phenotype (%) [2]: 6%
Total Cell Count [2]: 93
Population Apoptotic (%) [3]: 81%
Population Fragmented Nuclei (%) [3]: 30%
Population Healthy Nuclei (%) [3]: 63%
Population Hoechst High Intensity Objects (%) [3]: 2%
Population Membrane Permeable-Phenotype (%) [3]: 5%
Population Mitochondria Different-Phenotype (%) [3]: 3%
Population Mitotic Cells (%) [3]: 18%
Population Normal (%) [3]: 97%
Population Pyknosed Nuclei (%) [3]: 6%
Population Tubulin-Different-Phenotype (%) [3]: 2%
Total Cell Count [3]: 248
Population Apoptotic (%) [4]: 80%
Population Fragmented Nuclei (%) [4]: 21%
Population Healthy Nuclei (%) [4]: 75%
Population Membrane Permeable-Phenotype (%) [4]: 8%
Population Mitochondria Different-Phenotype (%) [4]: 6%
Population Mitotic Cells (%) [4]: 20%
Population Pyknosed Nuclei (%) [4]: 3%
Population Tubulin-Different-Phenotype (%) [4]: 3%
Total Cell Count [4]: 136
Population Apoptotic (%) [5]: 80%
Population Fragmented Nuclei (%) [5]: 21%
Population Healthy Nuclei (%) [5]: 71%
Population Hoechst High Intensity Objects (%) [5]: 3%
Population Membrane Permeable-Phenotype (%) [5]: 4%
Population Mitochondria Different-Phenotype (%) [5]: 0%
Population Mitotic Cells (%) [5]: 20%
Population Normal (%) [5]: 96%
Population Pyknosed Nuclei (%) [5]: 6%
Population Tubulin-Different-Phenotype (%) [5]: 1%
Total Cell Count [5]: 235
Population Apoptotic (%) [6]: 100%
Population Fragmented Nuclei (%) [6]: 19%
Population Healthy Nuclei (%) [6]: 76%
Population Hoechst High Intensity Objects (%) [6]: 1%
Population Membrane Permeable-Phenotype (%) [6]: 7%
Population Mitochondria Different-Phenotype (%) [6]: 4%
Population Mitotic Cells (%) [6]: 0%
Population Normal (%) [6]: 98%
Population Pyknosed Nuclei (%) [6]: 4%
Population Tubulin-Different-Phenotype (%) [6]: 4%
Total Cell Count [6]: 125
Population Apoptotic (%) [7]: 76%
Population Fragmented Nuclei (%) [7]: 27%
Population Healthy Nuclei (%) [7]: 61%
Population Hoechst High Intensity Objects (%) [7]: 3%
Population Membrane Permeable-Phenotype (%) [7]: 6%
Population Mitochondria Different-Phenotype (%) [7]: 2%
Population Mitotic Cells (%) [7]: 23%
Population Normal (%) [7]: 96%
Population Pyknosed Nuclei (%) [7]: 10%
Population Tubulin-Different-Phenotype (%) [7]: 1%
Total Cell Count [7]: 285
Population Apoptotic (%) [8]: 100%
Population Fragmented Nuclei (%) [8]: 17%
Population Healthy Nuclei (%) [8]: 76%
Population Hoechst High Intensity Objects (%) [8]: 0%
Population Mitotic Cells (%) [8]: 0%
Population Normal (%) [8]: 99%
Population Pyknosed Nuclei (%) [8]: 5%
Population Tubulin-Different-Phenotype (%) [8]: 5%
Total Cell Count [8]: 152
Population Apoptotic (%) [9]: 85%
Population Fragmented Nuclei (%) [9]: 19%
Population Healthy Nuclei (%) [9]: 74%
Population Hoechst High Intensity Objects (%) [9]: 2%
Population Membrane Permeable-Phenotype (%) [9]: 3%
Population Mitochondria Different-Phenotype (%) [9]: 1%
Population Mitotic Cells (%) [9]: 15%
Population Normal (%) [9]: 97%
Population Pyknosed Nuclei (%) [9]: 5%
Population Tubulin-Different-Phenotype (%) [9]: 2%
Total Cell Count [9]: 344
Population Apoptotic (%) [10]: 100%
Population Fragmented Nuclei (%) [10]: 17%
Population Healthy Nuclei (%) [10]: 79%
Population Hoechst High Intensity Objects (%) [10]: 4%
Population Membrane Permeable-Phenotype (%) [10]: 7%
Population Mitochondria Different-Phenotype (%) [10]: 3%
Population Mitotic Cells (%) [10]: 0%
Population Normal (%) [10]: 95%
Population Pyknosed Nuclei (%) [10]: 2%
Population Tubulin-Different-Phenotype (%) [10]: 5%
Total Cell Count [10]: 167
Population Apoptotic (%) [11]: 91%
Population Fragmented Nuclei (%) [11]: 19%
Population Healthy Nuclei (%) [11]: 71%
Population Hoechst High Intensity Objects (%) [11]: 2%
Population Membrane Permeable-Phenotype (%) [11]: 5%
Population Mitochondria Different-Phenotype (%) [11]: 1%
Population Mitotic Cells (%) [11]: 8%
Population Normal (%) [11]: 97%
Population Pyknosed Nuclei (%) [11]: 9%
Population Tubulin-Different-Phenotype (%) [11]: 2%
Total Cell Count [11]: 385
Population Apoptotic (%) [12]: 100%
Population Fragmented Nuclei (%) [12]: 18%
Population Healthy Nuclei (%) [12]: 74%
Population Membrane Permeable-Phenotype (%) [12]: 8%
Population Mitochondria Different-Phenotype (%) [12]: 4%
Population Mitotic Cells (%) [12]: 0%
Population Pyknosed Nuclei (%) [12]: 6%
Population Tubulin-Different-Phenotype (%) [12]: 3%
Total Cell Count [12]: 236

CSc1ccccc1N1CCN(CCCCCC(=O)NC2CCCc3ccccc32)CC1.Cl (configuration not stated)
Population Apoptotic (%) [1]: 62%
Population Fragmented Nuclei (%) [1]: 22%
Population Healthy Nuclei (%) [1]: 61%
Population Hoechst High Intensity Objects (%) [1]: 9%
Population Membrane Permeable-Phenotype (%) [1]: 73%
Population Mitochondria Different-Phenotype (%) [1]: 71%
Population Mitotic Cells (%) [1]: 37%
Population Normal (%) [1]: 90%
Population Pyknosed Nuclei (%) [1]: 15%
Population Tubulin-Different-Phenotype (%) [1]: 88%
Total Cell Count [1]: 222
Population Apoptotic (%) [2]: 36%
Population Fragmented Nuclei (%) [2]: 24%
Population Healthy Nuclei (%) [2]: 63%
Population Hoechst High Intensity Objects (%) [2]: 3%
Population Membrane Permeable-Phenotype (%) [2]: 51%
Population Mitochondria Different-Phenotype (%) [2]: 85%
Population Mitotic Cells (%) [2]: 63%
Population Normal (%) [2]: 96%
Population Pyknosed Nuclei (%) [2]: 11%
Population Tubulin-Different-Phenotype (%) [2]: 72%
Total Cell Count [2]: 101
Population Apoptotic (%) [3]: 70%
Population Fragmented Nuclei (%) [3]: 41%
Population Healthy Nuclei (%) [3]: 39%
Population Hoechst High Intensity Objects (%) [3]: 8%
Population Membrane Permeable-Phenotype (%) [3]: 67%
Population Mitochondria Different-Phenotype (%) [3]: 90%
Population Mitotic Cells (%) [3]: 29%
Population Normal (%) [3]: 91%
Population Pyknosed Nuclei (%) [3]: 18%
Population Tubulin-Different-Phenotype (%) [3]: 96%
Total Cell Count [3]: 221
Population Apoptotic (%) [4]: 84%
Population Fragmented Nuclei (%) [4]: 23%
Population Healthy Nuclei (%) [4]: 55%
Population Hoechst High Intensity Objects (%) [4]: 4%
Population Membrane Permeable-Phenotype (%) [4]: 60%
Population Mitochondria Different-Phenotype (%) [4]: 92%
Population Mitotic Cells (%) [4]: 16%
Population Normal (%) [4]: 95%
Population Pyknosed Nuclei (%) [4]: 21%
Population Tubulin-Different-Phenotype (%) [4]: 98%
Total Cell Count [4]: 125
Population Apoptotic (%) [5]: 54%
Population Fragmented Nuclei (%) [5]: 22%
Population Healthy Nuclei (%) [5]: 60%
Population Hoechst High Intensity Objects (%) [5]: 6%
Population Membrane Permeable-Phenotype (%) [5]: 63%
Population Mitochondria Different-Phenotype (%) [5]: 63%
Population Mitotic Cells (%) [5]: 45%
Population Normal (%) [5]: 94%
Population Pyknosed Nuclei (%) [5]: 17%
Population Tubulin-Different-Phenotype (%) [5]: 75%
Total Cell Count [5]: 250
Population Apoptotic (%) [6]: 58%
Population Fragmented Nuclei (%) [6]: 25%
Population Healthy Nuclei (%) [6]: 58%
Population Hoechst High Intensity Objects (%) [6]: 2%
Population Membrane Permeable-Phenotype (%) [6]: 46%
Population Mitochondria Different-Phenotype (%) [6]: 74%
Population Mitotic Cells (%) [6]: 41%
Population Normal (%) [6]: 97%
Population Pyknosed Nuclei (%) [6]: 15%
Population Tubulin-Different-Phenotype (%) [6]: 63%
Total Cell Count [6]: 111
Population Apoptotic (%) [7]: 89%
Population Fragmented Nuclei (%) [7]: 44%
Population Healthy Nuclei (%) [7]: 28%
Population Hoechst High Intensity Objects (%) [7]: 6%
Population Membrane Permeable-Phenotype (%) [7]: 79%
Population Mitochondria Different-Phenotype (%) [7]: 81%
Population Mitotic Cells (%) [7]: 10%
Population Normal (%) [7]: 93%
Population Pyknosed Nuclei (%) [7]: 26%
Population Tubulin-Different-Phenotype (%) [7]: 91%
Total Cell Count [7]: 219
Population Apoptotic (%) [8]: 94%
Population Fragmented Nuclei (%) [8]: 19%
Population Healthy Nuclei (%) [8]: 44%
Population Hoechst High Intensity Objects (%) [8]: 10%
Population Membrane Permeable-Phenotype (%) [8]: 90%
Population Mitochondria Different-Phenotype (%) [8]: 56%
Population Mitotic Cells (%) [8]: 5%
Population Normal (%) [8]: 89%
Population Pyknosed Nuclei (%) [8]: 37%
Population Tubulin-Different-Phenotype (%) [8]: 97%
Total Cell Count [8]: 112
Population Apoptotic (%) [9]: 64%
Population Fragmented Nuclei (%) [9]: 25%
Population Healthy Nuclei (%) [9]: 53%
Population Hoechst High Intensity Objects (%) [9]: 8%
Population Membrane Permeable-Phenotype (%) [9]: 42%
Population Mitochondria Different-Phenotype (%) [9]: 56%
Population Mitotic Cells (%) [9]: 35%
Population Normal (%) [9]: 91%
Population Pyknosed Nuclei (%) [9]: 21%
Population Tubulin-Different-Phenotype (%) [9]: 50%
Total Cell Count [9]: 272
Population Apoptotic (%) [10]: 95%
Population Fragmented Nuclei (%) [10]: 28%
Population Healthy Nuclei (%) [10]: 52%
Population Hoechst High Intensity Objects (%) [10]: 5%
Population Membrane Permeable-Phenotype (%) [10]: 41%
Population Mitochondria Different-Phenotype (%) [10]: 63%
Population Mitotic Cells (%) [10]: 4%
Population Normal (%) [10]: 94%
Population Pyknosed Nuclei (%) [10]: 18%
Population Tubulin-Different-Phenotype (%) [10]: 44%
Total Cell Count [10]: 137
Population Apoptotic (%) [11]: 98%
Population Fragmented Nuclei (%) [11]: 43%
Population Healthy Nuclei (%) [11]: 18%
Population Hoechst High Intensity Objects (%) [11]: 15%
Population Membrane Permeable-Phenotype (%) [11]: 77%
Population Mitochondria Different-Phenotype (%) [11]: 33%
Population Mitotic Cells (%) [11]: 1%
Population Normal (%) [11]: 84%
Population Pyknosed Nuclei (%) [11]: 38%
Population Tubulin-Different-Phenotype (%) [11]: 75%
Total Cell Count [11]: 232
Population Apoptotic (%) [12]: 100%
Population Fragmented Nuclei (%) [12]: 25%
Population Healthy Nuclei (%) [12]: 20%
Population Hoechst High Intensity Objects (%) [12]: 11%
Population Membrane Permeable-Phenotype (%) [12]: 85%
Population Mitochondria Different-Phenotype (%) [12]: 45%
Population Mitotic Cells (%) [12]: 0%
Population Normal (%) [12]: 88%
Population Pyknosed Nuclei (%) [12]: 54%
Population Tubulin-Different-Phenotype (%) [12]: 95%
Total Cell Count [12]: 109
